Data set [1] has as its target Mitogen-activated protein kinase 14 (Homo sapiens, UniProt Q16539).
For data set [2], the system named is Liver microsomes. The data set can be described thus: Metabolic stability in human liver microsomes in absence of NADPH. Type of data set: ADME, Microsome.
The subject of data set [3] is Liver microsomes. As to the kind of experiment: Metabolic stability in rat liver microsomes in absence of NADPH. Format: ADME, Microsome. (Liver microsomes are vesicles of endoplasmic reticulum, rich in cytochrome P450 enzymes.)
Data set [4] deals with Blood. As to the kind of experiment: Inhibition of LPS-induced TNFalpha release in human whole blood after 24 hrs by ELISA. Type of data set: functional, tissue-based. (In general: In an ELISA, binding on a coated surface is turned into a signal by an enzyme label.)
Data set [5] is described as follows: Metabolic stability in rat liver microsomes assessed as compound turnover at 5 uM after 30 mins in presence of NADPH. Format: ADME, Microsome. The following applies: read-out: Drug metabolism. The method in brief: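 5 µM test compound incubated with rat or human hepatic microsomes (1 mg/mL) plus NADPH for 30 min at 37 °C; result given as % turnover.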
A short description of data set [6]: Metabolic stability in human liver microsomes assessed as compound turnover at 5 uM after 30 mins in presence of NADPH. Type of data set: ADME, Microsome. The settings on record: read-out: Drug metabolism.
The test system of data set [7] is Liver microsomes. As to the kind of experiment: Metabolic stability in human liver microsomes assessed as compound turnover at 5 uM after 30 mins in absence of NADPH. Type of data set: ADME, Microsome. The following applies: 0.5 h.
For data set [8], the system named is CHO. As to the kind of experiment: Cytotoxicity against CHO cells at 100 uM. Type of data set: cell-based, Cricetulus griseus. The settings on record: chinese hamster.
The nature of data set [9]: Apparent passive permeability from apical to basolateral side of the human Caco2 cells at 12.5 uM. Type of data set: ADME, cell-based. The following applies: Caco-2. Summed up: (§1)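 Passive permeability across Caco-2 monolayer measured with 12.5 µM test compound in both directions (apical-to-basal and basal-to-apical); Papp reported in 10^-6 cm/s.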
In general terms: Caco-2 monolayers are a common model of the intestinal barrier.

Data set [10] in a line: Apparent passive permeability from basolateral to apical side of the human Caco2 cells at 12.5 uM. Type of data set: ADME, cell-based. The following applies: Caco-2. The method in brief:
as §1

Data set [11] has as its system CHO. The data set can be described thus: Cytotoxicity against CHO cells. The settings on record: Cricetulus griseus. Format: cell-based.
Data set [12] can be described thus: Half life in rat at 1 mg/kg, iv. Format: ADME, organism-based. Set-up: dose 1 mg/kg, route intravenous. The following applies: in vivo.
A short description of data set [13]: Cmax in rat at 1 mg/kg, iv. The following applies: in vivo. Type of data set: ADME, organism-based. More on the design: dose 1 mg/kg, route intravenous.
Data set [14] in a line: Clearance in rat at 1 mg/kg, iv. Format: ADME, organism-based. More on the design: dose 1 mg/kg, route intravenous. The following applies: in vivo.
A short description of data set [15]: AUC (0 to infinity) in rat at 1 mg/kg, iv. The following applies: plasma. Format: ADME, organism-based. More on the design: time infinity, dose 1 mg/kg, route intravenous.
Data set [16] in a line: Volume of distribution at steady state in rat at 1 mg/kg, iv. Type of data set: ADME, organism-based. The following applies: in vivo, read-out: Vdss. Set-up: dose 1 mg/kg, route intravenous.
A short description of data set [17]: Mean residence time in rat at 1 mg/kg, iv. Set-up: dose 1 mg/kg, route intravenous. Type of data set: ADME, organism-based. The following applies: in vivo.
A short description of data set [18]: Cmax in rat at 10 mg/kg, po. Format: ADME, organism-based. More on the design: dose 10 mg/kg, route oral. The settings on record: in vivo.
Data set [19] is described as follows: AUC (0 to infinity) in rat at 10 mg/kg, po. Format: ADME, organism-based. More on the design: time infinity, dose 10 mg/kg, route oral. The following applies: plasma.
A short description of data set [20]: Oral bioavailability in rat at 10 mg/kg. Type of data set: ADME, organism-based. The settings on record: in vivo.
Data set [21] concerns the target Cytochrome P450 3A4 (Homo sapiens, UniProt P08684). As to the kind of experiment: Inhibition of human CYP3A4. Type of data set: ADME.
The target of data set [22] is Cytochrome P450 2C9 (Homo sapiens, UniProt P11712). As to the kind of experiment: Inhibition of human CYP2C9. Type of data set: ADME.
Sequence of Cytochrome P450 2C9 (P11712 whole entry): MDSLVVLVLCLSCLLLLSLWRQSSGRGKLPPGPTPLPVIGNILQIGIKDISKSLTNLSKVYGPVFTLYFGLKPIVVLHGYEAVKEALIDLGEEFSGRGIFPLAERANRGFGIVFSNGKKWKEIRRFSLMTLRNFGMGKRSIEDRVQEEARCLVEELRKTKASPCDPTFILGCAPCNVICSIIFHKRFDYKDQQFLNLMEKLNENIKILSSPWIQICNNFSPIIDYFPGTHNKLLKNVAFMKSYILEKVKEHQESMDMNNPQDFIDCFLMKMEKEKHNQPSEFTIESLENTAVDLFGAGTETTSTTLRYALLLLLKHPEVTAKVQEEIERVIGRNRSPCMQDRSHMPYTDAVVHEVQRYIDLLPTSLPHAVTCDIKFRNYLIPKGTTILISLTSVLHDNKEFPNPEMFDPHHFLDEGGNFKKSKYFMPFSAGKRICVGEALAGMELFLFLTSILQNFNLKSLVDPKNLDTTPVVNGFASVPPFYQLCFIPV
Data set [23] has as its target Cytochrome P450 2C19 (Homo sapiens, UniProt P33261). The data set can be described thus: Inhibition of human CYP2C19. Format: ADME.
The target in data set [24] is Cytochrome P450 2D6 (Homo sapiens, UniProt P10635). The data set can be described thus: Inhibition of human CYP2D6. Type of data set: ADME.
Data set [25] deals with CHO. As to the kind of experiment: Cytotoxicity against CHO cells at 200 uM. Type of data set: cell-based, Cricetulus griseus. The following applies: chinese hamster.
Data set [26] deals with Rattus norvegicus. As to the kind of experiment: Antiinflammatory activity in rat assessed as inhibition of LPS-induced TNFalpha production plasma administered orally 1 hr prior to LPS challenge measured after 1.5 hrs by ELISA. Type of data set: functional.
For data set [27], the target named is hERG (Homo sapiens, UniProt Q12809). As to the kind of experiment: Inhibition of human ERG expressed in HEK293 cells at 10 uM. Format: cell-based. The settings on record: HEK293 cells that express hERG.
Sequence of hERG (Q12809 whole entry): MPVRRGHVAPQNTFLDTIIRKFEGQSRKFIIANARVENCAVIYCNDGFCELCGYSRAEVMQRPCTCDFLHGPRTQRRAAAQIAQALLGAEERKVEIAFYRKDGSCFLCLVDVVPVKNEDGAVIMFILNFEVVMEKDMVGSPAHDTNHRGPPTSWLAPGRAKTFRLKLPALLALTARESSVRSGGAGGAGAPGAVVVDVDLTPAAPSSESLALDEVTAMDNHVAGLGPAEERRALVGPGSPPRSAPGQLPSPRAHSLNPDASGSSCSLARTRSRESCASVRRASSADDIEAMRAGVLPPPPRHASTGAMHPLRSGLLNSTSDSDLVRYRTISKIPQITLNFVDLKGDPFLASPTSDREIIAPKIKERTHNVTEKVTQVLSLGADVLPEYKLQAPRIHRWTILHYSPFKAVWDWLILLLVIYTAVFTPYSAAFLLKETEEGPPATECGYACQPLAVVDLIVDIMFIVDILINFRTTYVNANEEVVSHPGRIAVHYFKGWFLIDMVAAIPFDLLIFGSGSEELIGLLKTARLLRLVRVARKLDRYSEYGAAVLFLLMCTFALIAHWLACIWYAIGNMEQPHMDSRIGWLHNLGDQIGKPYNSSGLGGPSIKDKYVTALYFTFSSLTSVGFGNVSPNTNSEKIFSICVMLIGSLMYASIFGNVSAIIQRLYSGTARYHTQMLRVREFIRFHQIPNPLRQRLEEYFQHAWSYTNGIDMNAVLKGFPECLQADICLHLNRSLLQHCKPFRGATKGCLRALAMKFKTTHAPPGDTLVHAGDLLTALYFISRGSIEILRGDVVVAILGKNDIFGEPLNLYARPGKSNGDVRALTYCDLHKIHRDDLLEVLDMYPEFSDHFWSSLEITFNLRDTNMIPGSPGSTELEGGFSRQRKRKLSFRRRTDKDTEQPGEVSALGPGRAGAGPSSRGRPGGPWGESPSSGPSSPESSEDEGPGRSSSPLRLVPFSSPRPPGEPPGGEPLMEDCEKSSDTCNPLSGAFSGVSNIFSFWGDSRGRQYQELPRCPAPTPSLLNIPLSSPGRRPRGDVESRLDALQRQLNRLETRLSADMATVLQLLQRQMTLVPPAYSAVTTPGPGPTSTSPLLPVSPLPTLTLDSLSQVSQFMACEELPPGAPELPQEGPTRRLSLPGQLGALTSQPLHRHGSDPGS
In data set [28] the target is T1, 5-hydroxytryptamine receptor 1B (Homo sapiens, UniProt P28222). As to the kind of experiment: Inhibition of 5-HT1B.
T1 sequence (P28222 whole entry): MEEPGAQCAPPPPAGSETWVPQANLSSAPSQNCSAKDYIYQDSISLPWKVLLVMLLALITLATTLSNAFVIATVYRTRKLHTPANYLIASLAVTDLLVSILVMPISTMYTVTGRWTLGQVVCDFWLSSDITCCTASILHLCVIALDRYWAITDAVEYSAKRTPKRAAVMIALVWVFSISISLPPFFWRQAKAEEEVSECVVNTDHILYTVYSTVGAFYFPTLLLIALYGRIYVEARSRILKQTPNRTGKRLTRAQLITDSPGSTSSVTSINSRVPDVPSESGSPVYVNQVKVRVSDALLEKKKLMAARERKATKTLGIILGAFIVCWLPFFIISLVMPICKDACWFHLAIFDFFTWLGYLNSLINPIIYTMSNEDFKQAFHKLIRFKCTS
Data set [29] deals with T2, RAF proto-oncogene serine/threonine-protein kinase (Homo sapiens, UniProt P04049). The data set can be described thus: Inhibition of cRaf.
T2 sequence (P04049 whole entry): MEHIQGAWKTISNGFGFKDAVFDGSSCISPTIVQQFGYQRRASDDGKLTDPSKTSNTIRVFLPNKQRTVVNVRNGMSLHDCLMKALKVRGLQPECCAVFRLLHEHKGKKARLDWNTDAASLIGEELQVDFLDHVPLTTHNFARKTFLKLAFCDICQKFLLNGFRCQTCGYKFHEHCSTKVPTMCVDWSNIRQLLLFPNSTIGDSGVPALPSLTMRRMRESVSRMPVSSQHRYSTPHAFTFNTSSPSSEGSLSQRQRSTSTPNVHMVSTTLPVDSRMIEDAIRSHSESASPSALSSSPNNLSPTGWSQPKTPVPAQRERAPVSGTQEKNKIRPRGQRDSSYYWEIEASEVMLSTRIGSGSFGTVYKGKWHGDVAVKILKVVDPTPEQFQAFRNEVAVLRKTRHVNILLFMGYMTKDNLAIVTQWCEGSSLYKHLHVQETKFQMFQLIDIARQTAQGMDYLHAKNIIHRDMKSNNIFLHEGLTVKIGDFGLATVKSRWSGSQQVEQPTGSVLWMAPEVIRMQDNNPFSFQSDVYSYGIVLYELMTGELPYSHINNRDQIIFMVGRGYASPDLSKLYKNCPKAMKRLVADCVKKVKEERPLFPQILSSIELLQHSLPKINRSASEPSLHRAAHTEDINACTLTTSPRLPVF
The target of data set [30] is T3, High affinity nerve growth factor receptor (Homo sapiens, UniProt P04629). The data set can be described thus: Inhibition of human TrkA.
Target sequence in this assay (P04629 whole entry): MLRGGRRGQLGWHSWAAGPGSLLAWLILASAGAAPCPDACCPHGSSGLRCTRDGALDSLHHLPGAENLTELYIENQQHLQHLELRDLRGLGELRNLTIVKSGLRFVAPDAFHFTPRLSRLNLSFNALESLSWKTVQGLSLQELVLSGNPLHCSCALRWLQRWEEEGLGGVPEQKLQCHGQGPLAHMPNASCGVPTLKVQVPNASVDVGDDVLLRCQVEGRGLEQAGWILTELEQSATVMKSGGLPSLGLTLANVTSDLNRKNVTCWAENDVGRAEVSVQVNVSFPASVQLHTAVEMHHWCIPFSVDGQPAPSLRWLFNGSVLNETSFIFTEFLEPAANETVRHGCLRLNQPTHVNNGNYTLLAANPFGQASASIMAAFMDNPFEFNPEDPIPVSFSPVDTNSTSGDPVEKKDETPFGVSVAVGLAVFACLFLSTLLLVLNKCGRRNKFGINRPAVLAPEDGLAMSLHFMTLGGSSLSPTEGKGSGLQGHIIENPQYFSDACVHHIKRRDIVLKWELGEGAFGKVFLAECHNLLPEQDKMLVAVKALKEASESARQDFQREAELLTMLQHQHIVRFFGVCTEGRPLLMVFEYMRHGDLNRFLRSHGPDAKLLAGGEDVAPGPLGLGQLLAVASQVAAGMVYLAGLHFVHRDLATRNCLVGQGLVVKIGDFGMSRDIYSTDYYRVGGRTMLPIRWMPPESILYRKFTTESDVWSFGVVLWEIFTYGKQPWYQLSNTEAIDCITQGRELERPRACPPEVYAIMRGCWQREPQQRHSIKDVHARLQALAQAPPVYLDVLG
Data set [31] has as its target T4, Cytochrome P450 1A2 (Homo sapiens, UniProt P05177).
T4 sequence (P05177 whole entry): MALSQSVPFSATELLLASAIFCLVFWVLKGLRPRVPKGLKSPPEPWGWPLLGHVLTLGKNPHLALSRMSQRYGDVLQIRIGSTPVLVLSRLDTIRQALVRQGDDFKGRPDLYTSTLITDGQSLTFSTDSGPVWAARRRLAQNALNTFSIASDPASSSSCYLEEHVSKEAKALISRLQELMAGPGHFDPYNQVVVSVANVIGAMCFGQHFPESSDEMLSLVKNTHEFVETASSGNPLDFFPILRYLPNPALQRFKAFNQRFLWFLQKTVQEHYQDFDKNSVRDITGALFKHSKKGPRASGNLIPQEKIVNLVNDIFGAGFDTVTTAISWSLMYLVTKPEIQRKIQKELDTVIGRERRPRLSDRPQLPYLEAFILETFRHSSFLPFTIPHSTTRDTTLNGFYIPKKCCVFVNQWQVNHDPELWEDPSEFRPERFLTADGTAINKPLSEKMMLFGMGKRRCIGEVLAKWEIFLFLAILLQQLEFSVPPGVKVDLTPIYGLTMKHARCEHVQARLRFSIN
As to the kind of experiment: Inhibition of human CYP1A2. Type of data set: ADME.

In data set [32] the target is T1, 5-hydroxytryptamine receptor 1B. The settings on record: 10 uM.
In data set [33] the target is T2, RAF proto-oncogene serine/threonine-protein kinase. The following applies: 10 uM.
Data set [34] addresses T3, High affinity nerve growth factor receptor. The settings on record: 10 uM.

Sequence of Mitogen-activated protein kinase 14 (Q16539 whole entry): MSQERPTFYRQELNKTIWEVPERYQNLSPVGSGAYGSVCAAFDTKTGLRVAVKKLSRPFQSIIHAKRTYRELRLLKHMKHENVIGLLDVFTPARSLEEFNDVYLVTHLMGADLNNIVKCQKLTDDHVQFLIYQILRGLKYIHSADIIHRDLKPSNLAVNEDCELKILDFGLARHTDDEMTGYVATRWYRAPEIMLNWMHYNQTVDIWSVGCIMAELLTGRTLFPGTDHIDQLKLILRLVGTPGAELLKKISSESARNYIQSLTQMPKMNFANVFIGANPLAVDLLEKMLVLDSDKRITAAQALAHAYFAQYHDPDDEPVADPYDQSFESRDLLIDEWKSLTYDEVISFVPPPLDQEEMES
Sequence of Cytochrome P450 3A4 (P08684 whole entry): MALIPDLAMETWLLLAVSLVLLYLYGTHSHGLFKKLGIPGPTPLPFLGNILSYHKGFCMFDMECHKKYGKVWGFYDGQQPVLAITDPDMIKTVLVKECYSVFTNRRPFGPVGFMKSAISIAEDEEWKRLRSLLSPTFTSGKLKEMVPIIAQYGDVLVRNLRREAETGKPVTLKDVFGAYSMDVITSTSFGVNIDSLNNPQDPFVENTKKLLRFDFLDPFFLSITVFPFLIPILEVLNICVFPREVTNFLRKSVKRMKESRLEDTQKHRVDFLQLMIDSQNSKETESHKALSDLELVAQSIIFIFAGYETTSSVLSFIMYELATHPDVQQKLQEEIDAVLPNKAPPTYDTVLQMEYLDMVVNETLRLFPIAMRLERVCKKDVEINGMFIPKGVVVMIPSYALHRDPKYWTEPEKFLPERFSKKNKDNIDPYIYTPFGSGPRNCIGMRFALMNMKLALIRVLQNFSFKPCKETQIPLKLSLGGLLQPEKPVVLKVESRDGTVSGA
Sequence of Cytochrome P450 2C19 (P33261 whole entry): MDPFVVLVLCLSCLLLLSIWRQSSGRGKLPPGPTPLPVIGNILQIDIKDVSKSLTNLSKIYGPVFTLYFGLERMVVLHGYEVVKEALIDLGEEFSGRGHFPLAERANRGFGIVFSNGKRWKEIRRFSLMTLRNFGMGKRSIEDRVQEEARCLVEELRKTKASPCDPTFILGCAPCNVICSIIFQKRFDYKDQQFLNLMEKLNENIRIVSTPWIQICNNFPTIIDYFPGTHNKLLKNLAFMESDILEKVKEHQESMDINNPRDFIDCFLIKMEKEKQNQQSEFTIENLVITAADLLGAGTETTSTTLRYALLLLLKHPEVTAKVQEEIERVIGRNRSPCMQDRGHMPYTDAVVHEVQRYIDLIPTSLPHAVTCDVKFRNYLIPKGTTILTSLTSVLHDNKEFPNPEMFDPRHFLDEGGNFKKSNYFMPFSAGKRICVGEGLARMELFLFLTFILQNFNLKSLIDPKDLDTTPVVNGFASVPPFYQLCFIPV

Usually IC50 stands for the concentration needed to halve the response being measured. Read a high IC50 as a need for much substance. With `Cc1ccc(-c2nnc(C3CC3)[nH]2)cc1-c1ccc2c(c1)NC(=O)C21CCCC1`, the IC50 in data set [1] was determined as 135 nM.

Turning to `Cc1nc(-c2ccc(C)c(-c3ccc4c(c3)NC(=O)C43CCCC3)c2)no1`, the Stability entry in data set [2] and in data set [3] was “Stable” each time. The compound also returned an IC50 in data set [1] of 583 nM.

On to `Cc1nnc(-c2ccc(C)c(-c3ccc4c(c3)NC(=O)C43CCCC3)c2)[nH]1`, for which the IC50 in data set [4] is 127 nM; in data set [1], 7.4 nM. Moreover, the Stability entry in data set [2], in data set [3] and in [7] was “Stable” throughout. Also, the metabolised at 0.5 h, 5 µM worked out at 15% in data set [5] and 13% in [6]. Besides, the Activity in data set [8] is 53%.

`Cc1ccc2c(NC3CC3)noc2c1-c1ccc2c(c1)NC(=O)C21CCCC1` had an IC50 in data set [4] of 2 nM.

Take `Cc1noc(-c2ccc(C)c(-c3ccc4c(c3)NC(=O)C43CCCC3)c2)n1`: the Stability result in data set [2] and in data set [3] was “Stable” throughout. Further, the IC50 in [1] is 741 nM.

The compound `Cc1ccc2c(NC3CC3)noc2c1-c1ccc2c(c1)NC(=O)C2(C)C` gave an IC50 in data set [4] of 50 nM.

In the case of `Cc1nnc(-c2ccc(C)c(-c3ccc4c(c3)NC(=O)C4(C)C)c2)[nH]1`, in data set [1], the IC50 came to 87 nM.

`Cc1cnc(-c2ccc(C)c(-c3ccc4c(c3)NC(=O)C43CCOCC3)c2)[nH]1`: the Stability result in data set [2] and in data set [3] was “Stable” each time. The same compound displayed an IC50 in [1] of 173 nM.

The Papp A→B is how fast a substance crosses the layer from the apical side. By Papp B→A is commonly meant how fast a substance crosses the layer from the basolateral side. A word on the half-life: it is the time in which the quantity being followed falls by half. Higher therefore signals slow decline. Broadly, the Cmax is the peak of the concentration-time curve. As a reminder, the clearance is a measure of how efficiently the substance is removed, as volume per time. A low value points to a low capacity for elimination. Usually AUC(0-inf) stands for total exposure, with the tail of the curve extrapolated. The low end stands for less exposure, the high end for more exposure. One may read the MRT as the average time that molecules of a dose stay in the body. As a reminder, the bioavailability is dose-corrected exposure relative to a reference, in per cent. `Cc1nnc(-c2ccc(C)c(-c3ccc4c(c3)NC(=O)C43CCN(S(C)(=O)=O)CC3)c2)[nH]1`: the IC50 in [4] is 50 nM; in data set [11] it was 100000 nM. The metabolised at 0.5 h, 5 µM in [5] is under 5%; in data set [6], 6%. Moreover, the Stability result in data set [7] is given as “Stable”. In addition, the Papp A→B at 12.5 µM in [9] was determined as 2 ×10⁻⁶ cm/s. In addition, the Papp B→A at 12.5 µM in data set [10] was found to be 45 ×10⁻⁶ cm/s. This compound also showed a half-life in data set [12] of 3.8 h. The Cmax in [13] is 1300 ng/mL; in data set [18], 632 ng/mL. In data set [14], this compound displayed a clearance of 17.2 mL/min/kg. Further, the figures for the AUC(0-inf) in [15] and in [19] were 1030 ng·h/mL and 1370 ng·h/mL, respectively. For the same compound, in data set [16], the Vd was found to be 1.75 L/kg. The compound also had a mean residence time (MRT) in data set [17] of 1.8 h. In addition, the bioavailability in [20] was determined as 13%.

With `O=C1Nc2cc(-c3cccc4c(NC5CC5)noc34)c(Cl)cc2C12CCCC2`, the IC50 in data set [4] worked out at 438 nM.

Usually inhibition stands for the percentage by which the read-out fell short of the control. As a reminder, the ED50 is the midpoint of the dose-response relation. Take `Cc1nnc(-c2ccc(C)c(-c3ccc4c(c3)NC(=O)C43CCOCC3)c2)[nH]1`: the IC50 is over 25000 nM in data set [21]; over 25000 nM in data set [22]; over 25000 nM in data set [23]; over 25000 nM in data set [24]; 93 nM in data set [4]; 10000 nM in data set [28]. Also, the IC50 in [29] is 1600 nM; in [30] it was 7700 nM; in [31] it was over 25000 nM; in data set [1], 7.6 nM. Moreover, the Stability result in [2], in data set [3] and in data set [7] was “Stable” throughout. The figures for the metabolised at 0.5 h, 5 µM in data set [5] and in [6] were 23% and under 5%, respectively. Moreover, in [9], the Papp A→B at 12.5 µM stood at 18 ×10⁻⁶ cm/s. In addition, the apparent permeability from basolateral to apical (Papp B→A) at 12.5 µM in data set [10] came out at 27 ×10⁻⁶ cm/s. For the same compound, the Activity in [25] is 48%. This compound also gave a half-life in data set [12] of 3.1 h. Also, the Cmax is 1720 ng/mL in data set [13] and 1100 ng/mL in data set [18]. This compound also came in with a clearance in data set [14] of 4.2 mL/min/kg. The AUC(0-inf) amounted to 4060 ng·h/mL in data set [15] and 11700 ng·h/mL in data set [19]. Besides, the Vd in [16] amounted to 1 L/kg. In data set [17], this compound showed a mean residence time MRT of 4 h. Moreover, the bioavailability in data set [20] was 29%. Also, the inhibition entry was “Dose-dependent effect” in [26], over 50% in data set [32], over 50% in data set [33] and over 50% in data set [34]. Moreover, in data set [26] (po), the ED50 is 0.69 mg/kg. In addition, the inhibition at 10 µM in [27] was determined as 49%.

(Values after ChEMBL document CHEMBL1909512, “Indolin-2-one p38α inhibitors III: bioisosteric amide replacement” (Bioorg Med Chem Lett, 2011).)
